In ChEMBL document CHEMBL3120162, “Sesquiterpenes from Neurolaena lobata and their antiproliferative and anti-inflammatory activities” (J Nat Prod, 2014):
Activity calls are given as the source filed them. The rule behind the calls is not given here.

Key:
[1] = system: HUVEC; test: Inhibition of LPS-induced IL-8 secretion in HUVEC expressing TERT treated for 15 mins prior to LPS challenge measured after 6 hrs by ELISA; assay type: functional, Homo sapiens
Method in brief: (§1)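 Immortalized HUVEC (hTERT) were grown in medium 199 with 20% FBS, glutamine and ECGS/heparin. Compounds were added in medium with 5% FBS (final 30 μM) 15 min before a stimulus: TNF-α 30 ng/mL or LPS 100 ng/mL final. Media were collected after 6 h and IL-8 protein was measured by ELISA with TMB substrate. Sextuplicates, BAY positive control, ANOVA.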

[2] = system: HUVEC; test: Inhibition of TNF-alpha-induced IL-8 secretion in HUVEC expressing TERT treated for 15 mins prior to LPS challenge measured after 6 hrs by ELISA; assay type: functional, Homo sapiens; method in brief: as §1
[3] = system: MCF7; test: Antiproliferative activity against human MCF7 cells assessed as inhibition of cell proliferation after 72 hrs by MTT assay; assay type: functional, cell-based; settings: MCF7, 72 h
Method in brief: (§2)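 Cells seeded at 5000/well and allowed to attach overnight, then given fresh medium with test agents (from 10 mM DMSO stocks; at most 0.3% DMSO in medium) for 72 h. 5 mg/mL MTT solution was added for 4 h, and formazan was dissolved in DMSO and read at 545 nm. Untreated cells served as negative control and cisplatin as reference. Two plates, ≥5 parallel wells each. IC50 from sigmoidal dose-response fits.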

[4] = system: HeLa; test: Antiproliferative activity against human HeLa cells assessed as inhibition of cell proliferation after 72 hrs by MTT assay; assay type: functional, cell-based; method in brief: as §2
[5] = system: A-431; test: Antiproliferative activity against human A431 cells assessed as inhibition of cell proliferation after 72 hrs by MTT assay; assay type: functional, cell-based; settings: A-431, 72 h; method in brief: as §2
[6] = system: A2780; test: Antiproliferative activity against human A2780 cells assessed as inhibition of cell proliferation after 72 hrs by MTT assay; assay type: functional, cell-based; settings: A2780, 72 h; method in brief: as §2
[7] = system: HUVEC; test: Inhibition of TNF-alpha-induced IL-8 secretion in HUVEC expressing TERT at 30 uM treated for 15 mins prior to LPS challenge measured after 6 hrs by ELISA; assay type: functional, cell-based; settings: Homo sapiens; method in brief: as §1
[8] = system: HUVEC; test: Inhibition of LPS-induced IL-8 secretion in HUVEC expressing TERT at 30 uM treated for 15 mins prior to LPS challenge measured after 6 hrs by ELISA; assay type: functional, cell-based; settings: Homo sapiens; method in brief: as §1

Structure (SMILES) | inhibition (INH) [1] [%] | inhibition (INH) [2] [%] | IC50 [3] [µM] | IC50 [4] [µM] | IC50 [5] [µM] | IC50 [6] [µM] | inhibition [7] | inhibition [8]
Cc1ccc(S(=O)(=O)/C=C/C#N)cc1 | 12.7 | 23.7 |  |  |  |  |  | 
C=C1C(=O)O[C@@H]2[C@@H]1[C@H](OC(=O)CC(C)C)C[C@@]1(C)[C@H](O)C[C@H](OC(C)=O)C(=C)[C@H]21 (relative stereo) |  |  | > 10 | > 10 | 5.3 | 7.2 | inactive | Active
C=C1C(=O)O[C@@H]2/C=C(\C)[C@H](O)C[C@H]3O[C@]3(C)C[C@@H](OC(=O)CC(C)C)[C@@H]12 (relative stereo) |  |  | 7.2 | > 10 | 7.2 | 4.7 | inactive | Active
C=C1C(=O)O[C@@H]2[C@@H](O)[C@@H](C)C3=CC(=O)[C@](C)(O3)[C@H](O)[C@@H](OC(=O)CC(C)C)[C@@H]12 (relative stereo) |  |  | > 10 | > 10 | > 10 | > 10 | inactive | Active
C=C1C(=O)O[C@@H]2C[C@@]3(C)O[C@H](O[C@H]3CC(=O)C(C)=O)[C@@H](OC(=O)CC(C)C)[C@@H]12 (relative stereo) |  |  | > 10 | > 10 | 6.8 | 5.4 | inactive | Active
C=C1C(=O)O[C@@H]2C[C@]3(C)O[C@@H](O[C@@H]3CC(=O)C(C)=O)[C@@H](OC(=O)CC(C)C)[C@@H]12 (relative stereo) |  |  | > 10 | > 10 | > 10 | 9.8 | inactive | Active
